ChEMBL document CHEMBL2331325, “Antioxidant lignans and chromone glycosides from Eurya japonica” (J Nat Prod, 2013)

Assays:
[1] = tested on: Radical scavenging activity; assay: Antioxidant activity assessed as DPPH radical scavenging activity […]; type: functional
Procedure, shortened: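 Shaken in the dark at room temperature for 30 min, then absorbance read at 517 nm. Negative control without compound. ED50 taken as the concentration scavenging 50% of DPPH radicals.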

[2] = Cytotoxicity against mouse RAW264.7 cells assessed as cell viability at 20 ug/ml after 24 hrs by MTT assay; type: cell-based; settings: read-out: Activity
Procedure, shortened: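 Viability of RAW 264.7 cells measured by MTT after 24 h co-treatment with LPS (1000 ng/mL) and compound at 20 μg/mL. Compounds dissolved in DMSO and diluted in sterile PBS.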

RAW264.7 [3] = assay: Inhibition of LPS-induced NO production in mouse RAW264.7 cells after 24 hrs at 20 ug/ml; type: functional; set-up: scale not given: the % may be the effect or the level left
RAW264.7 [4] = assay: Inhibition of LPS-induced NO production in mouse RAW264.7 cells after 24 hrs; type: functional, cell-based; settings: RAW264.7, 24 h

Compound	ED50 [1]	viability at 24 h, 20 ug/ml [2]	Activity (RAW264.7 [3])	IC50 (RAW264.7 [4])
C=C(C)[C@@H]1CC[C@]2(C(=O)O)CC[C@]3(C)[C@H](CC[C@@H]4[C@@]5(C)CC[C@H](O)C(C)(C)[C@@H]5CC[C@]43C)[C@@H]12 [BETULINIC ACID]	> 100 µM	60.3%	56.19%	–
COc1cc(O[C@@H]2O[C@H](CO)[C@@H](O)[C@H](O)[C@H]2O)cc(OC)c1OC	> 100 µM	–	–	–
COc1cc([C@H]2c3c(cc(OC)c(O)c3OC)C[C@@H](CO[C@@H]3O[C@H](CO)[C@@H](O)[C@H](O)[C@H]3O)[C@@H]2CO)cc(OC)c1O	37.6 µM	101%	39.22%	–
O=C1c2c(O)cc(O)cc2OC(c2ccc(O)c(O)c2)C1O[C@@H]1OC[C@@H](O)[C@H](O)[C@H]1O (single isomer, unassigned)	25.2 µM	107%	37.84%	–
O=c1c(O[C@@H]2O[C@H](CO)[C@@H](O)[C@H](O)[C@H]2O)coc2cc(O)cc(O)c12	> 100 µM	105%	53.79%	–
O=C1O[C@H]2[C@H](O)[C@@H](O)[C@H](CO)O[C@@H]2c2c1cc(O)c(O)c2O	> 100 µM	–	–	–
O=C1C=CC(O)(CCO[C@@H]2O[C@H](COC(=O)/C=C/c3ccc(O)cc3)[C@@H](O)[C@H](O)[C@H]2O)C=C1	> 100 µM	–	–	–
O=C1c2c(O)cc(O)cc2O[C@H](c2ccc(O)c(O)c2)[C@@H]1O[C@@H]1OC[C@@H](O)[C@H](O)[C@H]1O	26.6 µM	108%	35.32%	–
COc1cc(CCCO)cc(OC)c1O[C@@H]1O[C@H](CO)[C@@H](O)[C@H](O)[C@H]1O	> 100 µM	–	–	–
O=C1c2c(O)cc(O)cc2O[C@@H](c2ccc(O)c(O)c2)[C@@H]1O[C@@H]1O[C@H](CO)[C@@H](O)[C@H](O)[C@H]1O	36.2 µM	105%	35.78%	–
COc1cc2c(c(OC)c1O)[C@H]1c3c(cc(OC)c(O)c3OC)OC[C@@H](C2)[C@H]1CO[C@@H]1O[C@H](CO)[C@@H](O)[C@H](O)[C@H]1O	24.7 µM	110%	40.37%	–
O=c1c(O[C@@H]2OC[C@@H](O)[C@H](O)[C@H]2O)coc2cc(O)cc(O)c12	> 100 µM	102%	36.24%	–
O=C(/C=C/c1ccc(O)cc1)OC[C@H]1O[C@@H](OCCc2ccc(O)c(O)c2)[C@H](O)[C@@H](O)[C@@H]1O	33 µM	–	–	–
O=C1c2c(O)cc(O)cc2O[C@H](c2ccc(O)c(O)c2)[C@H]1O[C@@H]1O[C@H](CO)[C@@H](O)[C@H](O)[C@H]1O	33.5 µM	101%	35.55%	–
Cc1c(C)c2c(c(C)c1O)CC[C@@](C)(CCC[C@H](C)CCC[C@H](C)CCCC(C)C)O2	27.2 µM	–	–	–
COc1ccc(O[C@@H]2O[C@H](CO)[C@@H](O)[C@H](O)[C@H]2O)cc1OC	> 100 µM	–	–	–
COc1cc([C@H]2c3cc(O)c(OC)cc3C[C@@H](CO)[C@@H]2CO[C@@H]2O[C@@H](C)[C@H](O)[C@@H](O)[C@H]2O)ccc1O [AVICULIN]	44.8 µM	112%	39.68%	–
COc1cc(CO)cc(OC)c1O[C@@H]1O[C@H](CO)[C@@H](O)[C@H](O)[C@H]1O	> 100 µM	–	–	–
COc1cc(O[C@@H]2O[C@H](CO)[C@@H](O)[C@H](O)[C@H]2O)cc(O)c1OC	> 100 µM	–	–	–
O=C1c2c(O)cc(O)cc2O[C@@H](c2ccc(O)c(O)c2)[C@H]1O[C@@H]1OC[C@@H](O)[C@H](O)[C@H]1O	26.5 µM	102%	36.7%	–
O=c1c(O[C@@H]2OC[C@H](O)[C@H](O)[C@H]2O)coc2cc(O)cc(O)c12	133 µM	106%	38.07%	–
COc1cc([C@@H]2c3c(cc(OC)c(O)c3OC)C[C@H](CO)[C@H]2CO[C@@H]2O[C@H](CO)[C@@H](O)[C@H](O)[C@H]2O)cc(OC)c1O	26.6 µM	104%	38.76%	–
COc1cc(CCO)cc(OC)c1O[C@@H]1O[C@H](CO)[C@@H](O)[C@H](O)[C@H]1O	> 100 µM	–	–	–
COc1cc2c(c(OC)c1O)[C@@H]1c3c(cc(OC)c(O)c3OC)OC[C@H](C2)[C@@H]1CO[C@@H]1O[C@H](CO)[C@@H](O)[C@H](O)[C@H]1O	23.4 µM	106%	38.99%	–
O=C1c2c(O)cc(O)cc2O[C@H](c2ccc(O)c(O)c2)[C@H]1O[C@@H]1OC[C@@H](O)[C@H](O)[C@H]1O	30.4 µM	105%	33.26%	–
CC[C@H](CC[C@@H](C)[C@H]1CC[C@H]2[C@@H]3CC=C4C[C@@H](O[C@@H]5O[C@H](CO)[C@@H](O)[C@H](O)[C@H]5O)CC[C@]4(C)[C@H]3CC[C@]12C)C(C)C	> 100 µM	–	–	–
O=c1c(O)c(-c2ccc(O)c(O)c2)oc2cc(O)cc(O)c12 [QUERCETIN]	–	–	–	1.3 µM
